Test results from ChEMBL document CHEMBL3112586, “Synthesis of neolignans as microtubule stabilisers” (Bioorg Med Chem, 2014).
Activity calls are given as the source filed them. The rule behind the calls is not given here.

Tests used:
[1] = tested on: MDA-MB-231; experiment: Cytotoxicity against human MDA-MB-231 cells after 24 hrs by MTT assay; format: functional, cell-based; conditions: MDA-MB-231, 24 h
In short: (§1)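 Cells in DMEM, 10% FBS, 37 °C, 5% CO2, plated and incubated 24 h; compounds diluted in phenol-red-free DMEM with 0.5% FBS, vehicle control; after exposure, MTT (5 mg/mL stock) added 3 h, formazan dissolved in DMSO, absorbance 570 nm; IC50 derived; podophyllotoxin and tamoxifen positive controls.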

[2] = tested on: MCF7; experiment: Cytotoxicity against human MCF7 cells after 24 hrs by MTT assay; format: functional, cell-based; conditions: MCF7, 24 h; in short: as §1
[3] = tested on: HEK293; experiment: Cytotoxicity against human HEK293 cells after 24 hrs by MTT assay; format: cell-based; conditions: HEK293, 24 h; in short: as §1
[4] = molecular target: T1, Tubulin (Homo sapiens) (UniProt P68371+Q9H4B7+P0DPH7+P68366+Q13509+Q71U36+P04350+Q3ZCM7+P07437+P68363+Q9BQE3+Q6PEY2+Q13885+Q9BVA1+Q9BUF5); experiment: Induction of tubulin polymerization (unknown origin) at 10 to 40 uM measured every min for 1 hr; format: protein-complex assay
In short: (§2)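 Tubulin 3 mg/mL in 80 mM PIPES pH 6.9, 2 mM MgCl2, 0.5 mM EGTA, 1 mM GTP, 15% glycerol at 37 °C with test compounds at varied concentrations; turbidity at 340 nm read every min for 1 h; podophyllotoxin inhibitor and paclitaxel stabiliser references, DMSO negative control.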

[5] = molecular target: T1, Tubulin (Homo sapiens); experiment: Induction of tubulin polymerization (unknown origin) at 10 to 40 uM measured every min for 1 hr in presence of PDT; format: protein-complex assay; in short: as §2
[6] = tested on: MCF7; experiment: Induction of microtubule polymerization in human MCF7 cells assessed as actin-tubulin cytoskeleton stabilization at 10 uM by confocal microscopy; format: cell-based
In short: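 MCF-7 cells treated, immunostained for actin and tubulin, and examined by confocal microscopy; paclitaxel-treated cells as positive control.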

[7] = tested on: MDA-MB-231; experiment: Cytotoxicity against human MDA-MB-231 cells after 72 hrs by MTT assay; format: functional, cell-based; conditions: MDA-MB-231, 72 h; in short: as §1
[8] = tested on: MDA-MB-231; experiment: Cytotoxicity against human MDA-MB-231 cells after 48 hrs by MTT assay; format: functional, cell-based; conditions: MDA-MB-231, 48 h; in short: as §1
[9] = tested on: MCF7; experiment: Cytotoxicity against human MCF7 cells after 48 hrs by MTT assay; format: functional, cell-based; conditions: MCF7, 48 h; in short: as §1
[10] = species on record: Homo sapiens; experiment: Induction of microtubule stabilization (unknown origin) at 4 to 20 uM
[11] = tested on: MCF7; experiment: Cytotoxicity against human MCF7 cells after 48 to 72 hrs by MTT assay; format: functional, cell-based; in short: as §1
[12] = tested on: MCF7; experiment: Cytotoxicity against human MCF7 cells after 72 hrs by MTT assay; format: functional, cell-based; conditions: MCF7, 72 h; in short: as §1
[13] = tested on: MDA-MB-231; experiment: Cytotoxicity against human MDA-MB-231 cells after 48 to 72 hrs by MTT assay; format: functional, cell-based; in short: as §1

| Structure (SMILES) | IC50 [1] [µM] | IC50 [2] [µM] | other results |
| --- | --- | --- | --- |
| CCOC(=O)C(=C\c1cc(OC)c(O)c(OC)c1)/C(=C/c1cc(OC)c(O)c(OC)c1)C(=O)OCC | 82 | > 100 |  |
| CCOC(=O)/C=C/c1cc(OC)c(OC)c(/C(=C/c2ccc(OC)c(OC)c2)C(=O)OCC)c1 | > 100 | > 100 |  |
| COc1cc(/C=C(\C(N)=O)c2cc(/C=C/C(N)=O)cc(OC)c2O)ccc1O | 80 | 100 |  |
| CCOC(=O)C(=C\c1cc(OC)c(OC)c(OC)c1)/C(=C/c1cc(OC)c(OC)c(OC)c1)C(=O)OCC | > 100 | 100 |  |
| COc1cc([C@@H]2c3cc4c(cc3[C@H](O)[C@H]3COC(=O)[C@H]23)OCO4)cc(OC)c1OC [PODOFILOX] | 35.7 | 65 | IC50 [3]: 50 µM |
| COc1ccc(/C=C(\CO)c2cc(/C=C/CO)cc(OC)c2OC)cc1OC | > 100 | > 100 |  |
| COc1ccc(/C=C(\C(=O)O)c2cc(/C=C/C(=O)O)cc(OC)c2OC)cc1OC | 85 |  |  |
| CC(=O)O[C@H]1C(=O)[C@@]2(C)[C@H]([C@H](OC(=O)c3ccccc3)[C@]3(O)C[C@H](OC(=O)[C@H](O)[C@@H](NC(=O)c4ccccc4)c4ccccc4)C(C)=C1C3(C)C)[C@]1(OC(C)=O)CO[C@@H]1C[C@@H]2O |  |  | Activity [4]: Active; Activity [5]: inactive; Activity [6]: Active |
| CCOC(=O)/C=C/c1ccc(O)c(/C(=C/c2ccc(OC(C)=O)cc2)C(=O)OCC)c1 | 16 | 66 | Activity [4]: Active; IC50 [7]: 210 nM; IC50 [8]: 3.22 µM; IC50 [9]: 9.65 µM; IC50 [3]: 20 µM; Activity [10]: Active; Activity [11]: Active; IC50 [12]: 820 nM; Activity [13]: Active; Activity [5]: inactive |
| CC/C(=C(\c1ccccc1)c1ccc(OCCN(C)C)cc1)c1ccccc1 [TAMOXIFEN] |  |  | IC50 [3]: 26 µM |
| CCOC(=O)/C=C/c1ccc(OC)c(/C(=C/c2ccc(OC)cc2)C(=O)OCC)c1 | > 100 | > 100 |  |
| CCOC(=O)/C=C/c1cc(OC)c(O)c(/C(=C/c2ccc(OC(C)=O)c(OC)c2)C(=O)OCC)c1 | > 100 | > 100 |  |
| COc1ccc(/C=C(\COC(C)=O)c2cc(/C=C/COC(C)=O)cc(OC)c2OC)cc1OC | > 100 | > 100 |  |
| COc1ccc(/C=C(\C(N)=O)c2cc(/C=C/C(N)=O)cc(OC)c2OC)cc1OC | 32 | 100 |  |
| CCOC(=O)C(=C\c1cc(OC)c(OC(C)=O)c(OC)c1)/C(=C/c1cc(OC)c(OC(C)=O)c(OC)c1)C(=O)OCC | > 100 | > 100 |  |
| CCOC(=O)/C=C/c1cc(OC)c(O)c(OC)c1/C(=C/c1cc(OC)c(O)c(OC)c1)C(=O)OCC | 92 | 74 |  |
| CCOC(=O)/C=C/c1cc(OC)c(O)c(/C(=C/c2ccc(O)c(OC)c2)C(=O)OCC)c1 | > 100 | > 100 |  |
